Rows were chosen to be rich in hits. Some 1.5% of all compounds tested hit in one or more screens of this group.
CCR6 antag – CCR6 (human) receptor antagonism. P51684. CHO-K1 CCR6 PathHunter beta-arrestin, luminescence, CCL20-stimulated. inhibition, % at 20 µM. 340,000 compounds, 0.49% hits. AID 493098;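 active = compounds whose inhibition of the agonist-driven luminescence signal at 20 µM reaches about 50%, limit read from the data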;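 also: cells stimulated with CCL20 at 14 nM final; plate controls were DMSO with CCL20 for no effect and DMSO without agonist for full effect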
APJ antagonist – APJ receptor antagonism; P35414; CHO-K1 APJ beta-arrestin complementation, luminescence; inhibition, % at 20 µM; 330,000 compounds, 0.32% hits;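 active = inhibition above about 40% at 20 µM, limit read from the data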;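 also: cells challenged with 10 nM apelin-13 agonist together with compound; plate controls were apelin-13 plus DMSO wells for no effect and DMSO wells lacking apelin-13 for full effect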
APJ ag – agonists of human APJ apelin receptor; CHO-K1 APJ PathHunter beta-arrestin, luminescence; 0% DMSO wells, 100% apelin; activation, % at 20 µM; 330,000 compounds, 0.11% hits;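 active = activation more than six SD over the plate average, tested at 20 µM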;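 also: 0% = DMSO alone and 100% = apelin-13 at 10 nM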
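Assay system: CHO-K1 cells stably expressing ProLink-tagged human APJ and arrestin–beta-gal acceptor. Compound dosing: 20 µM single point, 1% DMSO. Times: 16-18 h seeding, 90 min dark compound exposure, 60 min detection. Detection: beta-gal luminescence. Evaluation: APJ–arrestin association signal. Controls: negative DMSO alone, positive Apelin-13 at 10 nM.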
EBI2 antag – blocks human EBI2 receptor beta-arrestin signaling | EBI2 beta-arrestin recruitment, luminescence, 7a,25-OHC stimulated | inhibition, % at 5 µM | 360,000 compounds, 0.81% hits | AID 651636; in the data active = inhibition above about 38%;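 also: enzyme fragment complementation signal reports receptor beta-arrestin coupling in cells; 0% = agonist plus DMSO wells and 100% = wells without agonist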
Target sequence (P32249 whole entry, looked up, the tested form may be a part): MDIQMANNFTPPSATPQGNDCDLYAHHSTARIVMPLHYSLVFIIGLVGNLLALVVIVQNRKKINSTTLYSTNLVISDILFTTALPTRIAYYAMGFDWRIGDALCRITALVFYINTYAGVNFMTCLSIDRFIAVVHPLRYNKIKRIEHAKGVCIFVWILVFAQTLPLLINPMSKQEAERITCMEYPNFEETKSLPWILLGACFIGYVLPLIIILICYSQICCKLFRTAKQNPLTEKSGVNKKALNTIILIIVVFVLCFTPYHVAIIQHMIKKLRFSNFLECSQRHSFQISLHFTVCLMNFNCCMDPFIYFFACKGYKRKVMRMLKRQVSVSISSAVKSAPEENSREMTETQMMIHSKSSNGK
CXCR6 block – inhibitors of human CXCR6 receptor. AID 602244. CHO-K1 PathHunter CXCR6 beta-arrestin, luminescence. 360,000 compounds, 0.36% hits. O00574. inhibition, % at 20 µM; in the data active = inhibition above about 34%, passing the limit was not always enough;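 also: antagonist mode with CXCL16 agonist at 10 nM final; 0% = 10 nM CXCL16 with DMSO and 100% = unstimulated wells without agonist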
APJ antag confirm – confirmation of human APJ apelin receptor antagonists; shares compounds with APJ antagonist; APJ beta-arrestin recruitment, luminescence, antagonist mode; inhibition, % at 20 µM; 950 compounds, 66% hits; AID 2766; in the data active = inhibition above about 50%
Starred values were filed as active, the others as inactive; nt = no result given.

SMILES	CCR6 antag	APJ antagonist	APJ ag	EBI2 antag	CXCR6 block	APJ antag confirm
Cn1cnc(S(=O)(=O)N2CCCCC2c2cc(C(=O)NCc3ccc(Cl)c(Cl)c3)no2)c1 (stereo not given)	nt	nt	nt	8	4	nt
CC([NH2+][O-])C(C)(C)NO (stereo not given)	51*	47*	-5	6	30	33
C[C@@H]1Cn2cnc(C(=O)N[C@@H](C)c3ccccc3)c2C(=O)N1	nt	nt	nt	42	0	nt
COc1ccccc1-c1cc(C(=O)N2CCN(c3ccccc3OC)CC2)no1	-5	11	-1	18	-1	nt
COC1=CC(=O)OC(c2ccccc2)C1 (stereo not given)	nt	nt	nt	-2	nt	nt
Cc1cc(=O)[nH]c(N=N/C(=N/Nc2ccc(O)cc2)c2ccccc2)n1	56*	59*	-11	5	23	89*
NNC(=O)c1ccc(N2CCc3ccccc32)c([N+](=O)[O-])c1	15	-15	-1	-6	0	nt
COc1ccc(C(O)c2ncc(-c3ccccc3)[nH]2)cc1F (stereo not given)	nt	nt	nt	-12	4	nt
CC(=O)Nc1ccc(NC(=O)CCC(=O)OCC(=O)c2ccc(C)c([N+](=O)[O-])c2)cc1	42	70*	-9	16	10	55*
O=[N+]([O-])c1ccccc1N/N=C/c1c[nH]c2ccccc12	41	44*	-11	28	23	104*
COc1ccc(-n2c(-c3ccco3)nc3c(cnn3-c3ccccc3C)c2=O)cc1	9	-8	-2	-17	-2	nt
COC(=O)[C@@]12C[C@@H](CC(=O)N3CCOCC3)C(=O)N(Cc3ccccc3)C1=CCC(C)(C)C2	nt	nt	nt	-6	nt	nt
CCOC(=O)[C@]12CCCC=C1N(Cc1ccccc1)C(=O)[C@H](CC(=O)N1CCC(c3ccccc3)CC1)C2	nt	nt	nt	15	nt	nt
Cc1noc(C)c1C(=O)NNc1ccc(C(C)C)cc1	27	47*	-20	4	-3	102*
COc1ccc(CNC(=O)CN(Cc2ccco2)C(=O)CNS(=O)(=O)c2ccc(F)cc2)cc1	8	41*	1	-4	12	-32
COc1cccc2cc(C(C)N(CCCN3CCOCC3)C(=S)Nc3cccc(C)c3)oc12 (stereo not given)	9	77*	-3	3	7	-6
O=[N+]([O-])c1ccc(N/N=C/c2c[nH]c3ccccc23)cc1	58*	43*	-13	42*	31	79*
CCCCCNC(=O)C(c1cccc2ccccc12)n1c(=O)c(-c2cc3ccccc3[nH]2)nc2ccccc21 (stereo not given)	nt	nt	nt	0	nt	nt
O=C(Nc1cc(S(=O)(=O)Nc2ccc(Cl)cc2)ccc1O)c1ccc(S(=O)(=O)N2CCCCCC2)cc1	9	-14	-2	10	3	nt
COc1cccc(/C=C/c2ccc3cccc(O)c3n2)c1OC	50*	54*	-8	23	37	79*
CCOC(CNC(=O)c1cccn2c(=O)c3cc(Cl)ccc3nc12)OCC	9	50*	-3	12	-3	28
CCCCNC(=O)C1(C)CCCCN1CC(=O)c1ccc(OC)cc1 (stereo not given)	nt	nt	nt	6	10	nt
CC1=C(C(=O)N2CCCCCC2)CC(CC(=O)NC2CCCCC2)C(=O)N1Cc1ccc(F)cc1 (stereo not given)	nt	nt	nt	10	2	nt
Cc1cccc(N2CCN(C(=O)c3ccncc3)CC2C)c1 (stereo not given)	-4	2	2	5	-10	nt
CCN(CC)CC(=O)c1ccc(-c2ccccc2)cc1	72*	94*	-19	18	30	114*
SMILES	CCR6 antag	APJ antagonist	APJ ag	EBI2 antag	CXCR6 block	APJ antag confirm
Cc1[nH]n(-c2ccccc2)c(=O)c1C(c1ccc(O)c([N+](=O)[O-])c1)c1c(C)[nH]n(-c2ccccc2)c1=O	45	40*	-4	11	21	41
CCOC(=O)C1(C)CCCN(C(=O)C(c2ccccc2)c2ccccc2)C1 (stereo not given)	nt	nt	nt	7	6	nt
CSc1ccccc1C(=O)NC1CCCCCC1	-12	46*	-3	-4	-4	24
CCCCCCc1cc2cc(-c3nnc(-c4ccccc4OC)o3)c(=O)oc2cc1O	-90	-76	-2	-19	-72	nt
Cc1cc([N+](=O)[O-])ccc1NC(=S)NC(=O)C(c1ccccc1)c1ccccc1	53*	42*	-11	19	35	52*
COc1cc(/C=C2/SC(=S)N(CC3CCCO3)C2=O)ccc1O (stereo not given)	73*	48*	-4	7	42*	88*

Bioassay records: PubChem BioAssay, Sanford-Burnham Center for Chemical Genomics
